In the library only some 2.9% were active in any assay of this set; here they are far more common.
OX1R antag-1: blocks the human orexin 1 receptor | inhibition, % at 6.6 µM | 330,000 tested, 1.8% active | OX1R-expressing cells, FRET antagonist read-out | O43613; in the data active = inhibition mostly above about 38%, no sharp cut-off; inactive = mostly below about 40%;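 also: 0% = agonist challenge alone and 100% = reference antagonist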
Target sequence (O43613 whole entry, looked up): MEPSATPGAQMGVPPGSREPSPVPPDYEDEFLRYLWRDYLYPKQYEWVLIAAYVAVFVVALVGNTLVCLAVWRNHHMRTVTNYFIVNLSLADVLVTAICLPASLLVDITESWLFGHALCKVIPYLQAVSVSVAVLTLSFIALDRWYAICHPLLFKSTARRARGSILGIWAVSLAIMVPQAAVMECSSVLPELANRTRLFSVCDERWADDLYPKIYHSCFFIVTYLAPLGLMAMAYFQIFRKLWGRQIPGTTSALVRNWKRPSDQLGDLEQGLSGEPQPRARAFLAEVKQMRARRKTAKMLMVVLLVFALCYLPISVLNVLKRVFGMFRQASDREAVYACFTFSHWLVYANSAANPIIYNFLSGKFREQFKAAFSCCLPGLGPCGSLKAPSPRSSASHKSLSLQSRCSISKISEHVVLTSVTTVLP
CHO-K1 Ca ag: M1 agonist counterscreen hit in parental CHO-K1 cells. Fluo-8 calcium fluorescence; scaled to maximal ATP response, vehicle zero. 360,000 tested, 0.48% active. activation, % at 3 µM. AID 602248; in the data active = activation above about 15%;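 also: untransfected CHO-K1 host cells lacking M1 receptor as counterscreen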
CHO-K1 Ca PAM: nonselective activator or artifact in parental CHO-K1 calcium assay. 360,000 tested, 0.02% active. AID 602247. activation, % at 3 µM. ATP EC20, Fluo-8 calcium fluorescence; 0% at ATP EC20, 100% at ATP max;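 active = activation above the run cutoff, the mean activation of all test compounds plus 3 SD, cut at about 40% in these data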;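 also: peak over basal fluorescence ratio in a 140 s read after ATP addition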
CHO parental Ca: counter-screen for OX1R antagonists: effect in parental CHO cells | 330,000 tested, 0.63% active | parental CHO-K1, ATP-induced calcium, Fluo-8 fluorescence | inhibition, % at 5.6 µM;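 active = inhibition above that plate's mean sample inhibition plus 3 SD, cut at about 26% in these data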;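 also: 0% = ATP-challenged DMSO wells and 100% = DMSO wells without ATP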
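Assay system – parental CHO cells · Reagent – ATP stimulus · Detection – intracellular calcium via Fluo-8 no-wash fluorescent dye · Evaluation – percent inhibition of ATP-evoked calcium rise, normalized to controls · Controls – ATP wells versus no-ATP DMSO wells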
CHO-K1 Ca antag: nonselective inhibitor or artifact in parental CHO-K1 cells; ATP-induced calcium, Fluo-8 fluorescence; inhibition, % at 3 µM; 360,000 tested, 0.6% active; AID 602250;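 active = inhibition above a per-plate cutoff, the plate's mean sample inhibition plus 3 SD, cut at about 24% in these data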;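 also: 0% = DMSO plus EC80 ATP and 100% = DMSO alone without ATP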
OX1R antag-2: human HCRTR1 antagonism. AID 434989. CHO/OX1R cells, Fluo-8 calcium fluorescence, orexin A. 330,000 tested, 0.43% active. O43613. inhibition, % at 5 µM;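 active = inhibition above its plate's threshold, mean inhibition of all tested compounds on the plate plus 3 SD, cut at about 37% in these data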;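 also: 0% = orexin A challenge wells and 100% = SB-334867-A antagonist wells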
OX1R Ca confirm: OX1R (human) antagonism, confirmed | 1,100 tested, 38% active | CHO/OX1R cells, orexin A calcium Fluo-8 fluorescence | shares compounds with OX1R antag-2 | inhibition, % at 5 µM; in the data active = inhibition above about 29%;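 also: 0% = agonist challenge alone and 100% = reference antagonist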
CHO Ca triplic: signal in parental CHO cells, OX1R antagonist counter-screen. shares compounds with OX1R antag-2. parental CHO-K1, ATP-induced calcium, Fluo-8 fluorescence. inhibition, % at 5.6 µM. 1,100 tested, 9.3% active;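 active = inhibition above a per-plate limit, the mean inhibition of that plate's test compounds plus 3 SD, cut at about 25% in these data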;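 also: 0% = ATP challenge with DMSO and 100% = DMSO without ATP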
OX1R HTRF conf: confirmation of human orexin 1 receptor antagonists, HTRF format; shares compounds with OX1R antag-1; OX1R-expressing cells, HTRF antagonist assay; inhibition, % at 6.6 µM; 1,800 tested, 49% active; AID 492964; in the data active = inhibition above about 55%;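 also: CHO cells expressing OX1R stimulated with orexin A at about EC80; 0% = agonist challenge alone and 100% = reference antagonist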
CHO-K1 HTRF cnt: signal in parental CHO-K1 cells, OX1R antagonist counter-screen; 1,800 tested, 48% active; shares compounds with OX1R antag-1; inhibition, % at 6.6 µM; HTRF counterscreen; in the data active = inhibition above about 17%;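 also: 0% = agonist challenge with vehicle and 100% = vehicle alone without agonist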
* = called active by the depositor; / = no result shown.

SMILES	OX1R antag-1	CHO-K1 Ca ag	CHO-K1 Ca PAM	CHO parental Ca	CHO-K1 Ca antag	OX1R antag-2	OX1R Ca confirm	CHO Ca triplic	OX1R HTRF conf	CHO-K1 HTRF cnt
CCn1c(O)c(/C=C2\C=NN=C2c2ccccc2)sc1=S	25.3	0.9	4.5	-37.1	0.1	-15.0	/	/	/	/
Cc1cc(C(=O)NCc2cccc(Cl)c2)c2ccccc2n1	86.8*	2.2	0.2	-11.3	-9.6	26.1	30.9*	-2.7	66.9*	1.4
COc1ccc(-c2csc(NC(=O)c3cc(C)oc3C)n2)cc1OC	64.2*	2.6	-16.5	7.8	-2.6	31.4	4.8	-14.1	69.3*	10.6
C/C(=N\Nc1cccc([N+](=O)[O-])c1)c1ccccc1O	76.4*	2.5	18.2	-9.8	-9.5	28.0	2.1	12.5	47.0	7.0
COc1cc(Br)c(CC(=O)NC2CC2)cc1OC	18.9	0.3	-10.9	-2.9	4.0	-9.8	/	/	/	/
Cc1ccc(-c2csc3nnc(SCC(=O)Nc4nsc(-c5ccccc5)n4)n23)cc1	81.8*	0.4	8.8	-31.5	-26.0	67.9*	48.5*	-21.0	91.2*	6.3
COCCNC(=O)C(c1ccc(C)cc1)N(Cc1cccs1)C(=O)CCC(=O)Nc1ccccn1 (stereo not drawn)	75.3*	2.2	2.4	-4.7	-7.1	21.9	25.2	-14.5	82.1*	-1.0
N#CCOc1ccccc1CNC[C@H]1O[C@@H](n2cnc(C(N)=O)n2)[C@H](O)[C@@H]1O	/	1.4	27.5	/	-16.3	/	/	/	/	/
CCOC(=O)c1cnc(SCc2nc(N)nc(Nc3ccccc3)n2)nc1N	73.1*	1.0	12.1	-26.6	-6.0	38.2	34.7*	-23.7	48.5	6.0
CC(C)NC(=S)N/N=C1\CCCCC1C1CCCCC1 (stereo not drawn)	11.2	0.1	21.5	-12.7	-4.5	-22.6	/	/	/	/
CC(C)(C)OC(=O)C[C@@H]1C/C=C\C[C@H](CC(=O)N(CCO)Cc2ccccc2)C(=O)N2CCC[C@@H]2COC1=O	7.7	1.7	15.0	-10.2	-13.1	-10.6	/	/	/	/
CCOc1ncccc1C(=O)NCC1COc2ccccc2O1 (stereo not drawn)	80.8*	0.3	16.9	-24.4	4.2	29.6	26.8	-2.4	69.5*	0.2
COc1ccc(S(=O)(=O)N/N=C\c2ccc([N+](=O)[O-])o2)c(OC)c1	18.4	0.1	-11.2	0.0	5.5	5.5	/	/	/	/
COc1cc(C(=O)Nc2cc(C)cc(C)c2)c(-n2cnnn2)cc1OC	9.8	0.5	3.5	-5.8	-5.5	7.3	/	/	/	/
CCNc1oc(-c2cccc3ccccc23)nc1C#N	89.2*	-0.1	7.7	20.3	10.9	55.0*	39.2*	1.9	78.1*	5.0
CCN(CC)c1ccc(/C=C(\C#N)c2ccccn2)cc1	80.0*	0.6	-16.1	-6.9	26.2*	34.0	4.4	-7.1	89.5*	9.0
Cc1ccccc1OCC(=O)NCC(=O)OCC(=O)c1ccc([N+](=O)[O-])cc1	49.9	2.3	4.8	1.1	-2.7	-1.5	/	/	/	/
Cn1c(O)c(/C=C2\C=NN=C2c2ccccc2)sc1=S	38.6*	2.1	3.7	-21.2	-3.1	40.7*	8.5	-5.8	40.0	1.2
CCN(CC(=O)Nc1cccc(S(=O)(=O)N(C)c2ccccc2)c1)Cc1ccccc1	28.2*	0.4	-20.8	14.7	0.8	77.5*	19.4	-9.4	54.0	3.3
O=C1NC[C@H](c2ccccc2)OC(=O)[C@H](Cc2ccc(F)cc2)C/C=C\C[C@H]1CC(=O)N(CCO)Cc1ccccc1	54.0*	7.7	-7.0	-23.3	6.1	54.0*	30.1*	2.8	50.1	5.0
Cc1c(Cl)cccc1NC(=O)N1CCCN(c2nc(-c3ccccc3)ns2)CC1	79.8*	12.9	-20.9	28.9	9.3	34.3	27.5	22.3	53.1	6.6
COc1ccccc1C(=O)COC(=O)C1CCN(S(=O)(=O)c2ccc(C)c(C)c2)CC1	21.8	0.3	4.2	-14.6	-9.5	-11.8	/	/	/	/
CCOc1cccc(/C=C(\C#N)C(=O)NC2CC2)c1	8.3	0.8	-9.6	-10.3	-1.8	-22.6	/	/	/	/
CS(=O)(=O)c1ccc(C(=O)Nc2cccc(-c3nc4ccccc4[nH]3)c2)cc1	72.1*	3.4	6.0	-9.4	-7.4	29.2	21.4	-5.0	63.0*	7.7
COc1cccc(NC(=O)CN(C)C(=O)c2ccccc2-c2nc3ccccc3s2)c1	99.8*	1.5	-1.3	-37.1	-14.3	17.4	16.5	-4.5	88.4*	5.4
SMILES	OX1R antag-1	CHO-K1 Ca ag	CHO-K1 Ca PAM	CHO parental Ca	CHO-K1 Ca antag	OX1R antag-2	OX1R Ca confirm	CHO Ca triplic	OX1R HTRF conf	CHO-K1 HTRF cnt
CCC(=O)c1ccc(OCC(=O)OCc2csc(CC(=O)Nc3ccccc3C)n2)cc1	/	4.9	-11.0	/	11.1	/	/	/	/	/
Cc1cccc(/C=N/NC(=O)c2cc3c(s2)-c2ccccc2CC3)c1	87.2*	-0.1	19.5	-14.8	-8.0	81.2*	91.7*	-8.8	84.6*	0.2
C=CCNc1oc(-c2cccc3ccccc23)nc1C#N	68.6*	0.0	13.4	-12.4	-6.7	42.9*	15.9	1.2	54.7*	7.0
CC(=O)Nc1ccc(NC(=O)C(C)OC(=O)C(C)SCC(=O)Nc2ccc(F)cc2)cc1 (stereo not drawn)	89.0*	0.9	14.1	-4.0	3.8	27.7	45.8*	-2.0	86.8*	-0.6
COc1cc(/C=C/c2cccc[n+]2C)ccc1OCC(=O)Nc1cccc(Cl)c1	18.0	0.8	12.2	-3.2	-12.3	2.5	/	/	/	/
CC(C(=O)Nc1ccccc1)N1CCN(C(=O)c2ccco2)CC1 (stereo not drawn)	3.9	0.3	21.6	-6.3	-12.2	-8.8	/	/	/	/
CCOc1ccc2nc(NC(=O)C3CCCN(S(=O)(=O)c4cccs4)C3)sc2c1 (stereo not drawn)	84.2*	0.3	12.2	-15.4	-4.7	51.9*	35.6*	-9.4	62.4*	7.8
CCN(CC)c1ccc(C(=C2C=CC(=[N+](CC)CC)C=C2)c2ccc(N(CC)CC)cc2)cc1	/	9.1	11.2	/	22.6	/	/	/	/	/

Screening results: PubChem BioAssay, The Scripps Research Institute Molecular Screening Center
